Measured values taken from article PMC4936951 (Molecular pharmaceutics, 2016).
pKi: −log10 of the molar value. Values joined by “and” are separate entries in the source; they are usually repeats but may differ in a detail not shown here. Equal entries are not always repeated. Where two headings read alike, the source gives them in different places.

Key:
HCT 116/δOR cells = type: cell-based, human
How it was run: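 HCT 116/δOR cells (DMEM/F12, 10% calf serum, 1% pen/strep) on glass-bottom dishes, PBS-rinsed, exposed to 2.5 nM agent in Fluorobrite DMEM at 37°C, 5% CO2. Imaged every 30 s for 15 min; then rinsed and imaged in fresh medium, 4 fields every 10 min to 24 h (40× oil, Cy5, 1.5 s). Per-cell ROI intensity×area gave cytoplasm and membrane (total minus cytoplasm) fluorescence; 11–25 cells/day, three days.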

[1] = tested on: δOR+ (HCT 116/δOR) and δOR− (HCT 116) tumor xenografts; assay: Dose determination by in vivo fluorescence imaging of bilateral tumor xenografts; parameters: species or system nu/nu mice; details: 50 nmol/kg i.v., 24 h post-administration
How it was run: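 Female nu/nu mice received 8×10^6 cells, HCT 116 in the left flank and HCT 116/δOR in the right, and were imaged after 1 week. Dose given by tail-vein i.v. injection. Animals imaged immediately to confirm injection, then at 24 h, on an IVIS 200. Agent stored in dark aliquots at −80°C; animals kept in a dark chamber. Autofluorescence ratio taken from radiance in identical ROIs on background-subtracted Cy5 and autofluorescence images.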

[2] = tested on: δOR+ (HCT 116/δOR) and δOR− (HCT 116) tumor xenografts; type: in vivo, athymic nude female mice; details: for Rate of uptake, Slope × 10^7 / Rate of clearance, Slope × 10^7: linear regression, n=5
How it was run: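 Athymic nude female mice carried bilateral xenografts of 8×10^6 HCT 116 (left) and HCT 116/δOR (right) cells, grown to mean 500 mm3 by caliper (length×width²/2). Single i.v. dose of 4.5 nmol/kg. IVIS 200 Cy5 imaging at 3, 9, 15, 30, 45 min and 1.5, 3, 6, 12, 18, 24, 48, 72, 96, 168 h. Readout after background subtraction and pre-injection autofluorescence correction: ROI mean surface radiance in efficiency units.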

[3] = tested on: tumors and organs (spleen, pancreas, liver, kidneys, GI tract, heart, lungs); assay: Ex vivo biodistribution by fluorescence imaging of excised tumors and organs; type: in vivo, mice; details: 4.5 nmol/kg
How it was run: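 Separate group of bilateral HCT 116 / HCT 116/δOR xenograft mice given 4.5 nmol/kg. At 0, 7.5 min, 15 min, 45 min, 3 h, 6 h, 24 h and 48 h: imaged in vivo, then euthanized. Tumors, spleen, pancreas, liver, kidneys, GI tract, heart and lungs excised and fluorescence-imaged ex vivo. Animals kept in low light after dosing.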

[4] = tested on: HCT 116/δOR (positive) and HCT 116/RFP (negative) DWC tumors; assay: Intravital confocal microscopy in dorsal skinfold window chamber; type: in vivo, mouse
How it was run: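 Dorsal skinfold window chamber mice carrying HCT 116/δOR or HCT 116/RFP tumors received 45 nmol/kg via tail vein. Confocal imaging with 25× lens, 3570 pixels/min: continuous for 30 min, including 1, 1.5, 2 and 5 min frames, then further time points up to 24 h. Mean intensity ROIs placed in the vessel interior, in adjacent tumor tissue, and over tumor across time.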

δ-opioid receptor = details: read-out: Ki (binding affinity); δ-opioid receptor antagonist; cited from earlier work
[5] = 45 nmol/kg via tail vein, δOR negative tumor vessel

Dmt-Tic-Lys(Cy5)-OH [Dmt-Tic-Cy5]
maximum ratio of fluorescence inside (cytoplasm)/outside (cell membrane) (HCT 116/δOR cells; 2.5 nM): 1.69
time to observed cell-surface labeling after addition of ligand (HCT 116/δOR cells; 2.5 nM): ~ 2 min and 2 min
period of gradual tumor cell internalization (HCT 116/δOR cells; after addition of agent): 6 h and ~ 7 h and 7 h
fold of enhancement (FOE) δOR+ tumor relative to δOR− tumor [1]: 5 fold
time of clearance from δOR− tumor (nearly pre-injection levels) ([2]; 4.5 nmol/kg i.v.): ≤ 6 h
time of maximum fluorescence in δOR− tumor ([2]; 4.5 nmol/kg i.v.): 15 min
time of maximum fluorescence signal in δOR+ tumor ([2]; 4.5 nmol/kg i.v.): 3 h
time of systemic clearance ([2]; 4.5 nmol/kg i.v., based on clearance from negative tumor): ≤ 6 h
enhancement in positive tumor relative to negative tumor ([2]; 4.5 nmol/kg, from 30 min to 96 h post-administration): > 3 fold
Mean FOE (+ tumor/− tumor) ([2]; 4.5 nmol/kg, time 0.15 h): 2.7
Mean FOE (+ tumor/− tumor) ([2]; 4.5 nmol/kg, time 0.25 h): 2.7
Mean FOE (+ tumor/− tumor) ([2]; 4.5 nmol/kg, time 0.50 h): 3.2
Mean FOE (+ tumor/− tumor) ([2]; 4.5 nmol/kg, time 0.75 h): 4.5
Mean FOE (+ tumor/− tumor) ([2]; 4.5 nmol/kg, time 1 h): 6.5
Mean FOE (+ tumor/− tumor) ([2]; 4.5 nmol/kg, time 3 h): 9.7
Mean FOE (+ tumor/− tumor) ([2]; 4.5 nmol/kg, time 6 h): 17.5
Mean FOE (+ tumor/− tumor) ([2]; 4.5 nmol/kg, time 12 h): 13.5
Mean FOE (+ tumor/− tumor) ([2]; 4.5 nmol/kg, time 18 h): 26.7
Mean FOE (+ tumor/− tumor) ([2]; 4.5 nmol/kg, time 24 h): 20.6
Mean FOE (+ tumor/− tumor) ([2]; 4.5 nmol/kg, time 48 h): 8.9
Mean FOE (+ tumor/− tumor) ([2]; 4.5 nmol/kg, time 72 h): 10.8
Mean FOE (+ tumor/− tumor) ([2]; 4.5 nmol/kg, time 96 h): 5.6
Mean FOE (+ tumor/− tumor) ([2]; 4.5 nmol/kg, time 168 h): 1.8
ratio of enhancement in target positive tumors ([2]; maintained from 6 h to 24 h post-administration): approximately 20 fold
Rate of uptake, Slope × 10^7 ([2]; δOR+ tumor, 0 to 0.75 h): 264 Efficiency/h
Rate of clearance, Slope × 10^7 ([2]; δOR+ tumor, 3 to 96 h): −1.45 Efficiency/h
Rate of uptake, Slope × 10^7 ([2]; δOR− tumor, 0 to 0.25 h): 211 Efficiency/h
Rate of clearance, Slope × 10^7 ([2]; δOR− tumor, 0.25 to 24 h): −14.6 Efficiency/h
fluorescence signal in heart, lungs, GI tract, spleen and pancreas (ex vivo) [3]: minimal to no fluorescence signal
time of decrease to pre-injection levels in kidney and liver (ex vivo) ([3]; n=5): ≤ 24 h
time of highest fluorescence signal in kidney and liver (ex vivo) ([3]; n=5): 15 min
time of clearance from tumor vasculature [4, 5]: ≤ 2 min
time to peak intensity in tumor vasculature [4, 5]: ≤ 1 min
time of highest fluorescence intensity in negative tumor (intravital) ([4]; 45 nmol/kg, HCT 116/RFP DWC tumor): 10 min
time of highest fluorescence intensity in positive tumor (intravital) ([4]; 45 nmol/kg, HCT 116/δOR DWC tumor): 30 min
time of clearance of fluorescence from negative tumor (intravital) ([4]; 45 nmol/kg, positive tumor still strong signal): ≤ 24 h
pKi (δ-opioid receptor): 8.52
